The source made the active and inactive calls.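 How the source made its calls: active means inhibition above 25%, the campaign hit cutoff; inactive means the rest.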
target: Nuclear receptor subfamily 5 group A member 2 (Homo sapiens) (UniProt O00482); assay: suppression of LRH-1-driven Cyp19-luciferase signal, LRH-1 inverse agonist project, cell-based, luminescence, 3X%INH (AID 485348); details: HEK293T LRH-1 Cyp19-luciferase reporter, 20 h, at 5 µM, active compounds read high
How it was run: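 Assay system: HEK293T with full-length LRH-1 plus Cyp19 luciferase reporter. Times: 24 h bulk transfection, 4 h post-plating rest, 20 h compound exposure. Signal: luminescence. Control set: DMSO vehicle-treated wells as reference.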

Sequence of Nuclear receptor subfamily 5 group A member 2 (Homo sapiens) (O00482 whole entry, looked up): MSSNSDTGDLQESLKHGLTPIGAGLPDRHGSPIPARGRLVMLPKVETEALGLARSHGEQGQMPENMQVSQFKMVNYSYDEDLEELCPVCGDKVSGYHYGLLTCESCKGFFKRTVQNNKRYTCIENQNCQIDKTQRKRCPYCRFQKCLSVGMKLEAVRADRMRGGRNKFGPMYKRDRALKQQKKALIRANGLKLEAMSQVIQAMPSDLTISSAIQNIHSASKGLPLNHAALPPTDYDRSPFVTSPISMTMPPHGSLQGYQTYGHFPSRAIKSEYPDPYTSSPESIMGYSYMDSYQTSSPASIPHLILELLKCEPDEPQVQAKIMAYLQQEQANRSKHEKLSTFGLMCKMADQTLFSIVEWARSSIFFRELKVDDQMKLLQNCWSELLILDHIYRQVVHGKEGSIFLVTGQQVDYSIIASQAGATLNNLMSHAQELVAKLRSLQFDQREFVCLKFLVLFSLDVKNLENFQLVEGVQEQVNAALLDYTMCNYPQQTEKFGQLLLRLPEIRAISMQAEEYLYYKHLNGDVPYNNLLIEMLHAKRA

inhibition | SMILES
2.3% (inactive) | CCn1c(=O)cc(N2CCN(c3ccc(F)cc3)CC2)[nH]c1=O
14% (inactive) | Cn1c(=O)cc(N2CCN(c3ccc(F)cc3)CC2)[nH]c1=O
9.7% (inactive) | CCn1c(=O)cc(N2CCN(Cc3ccccc3)CC2)[nH]c1=O
36% | O=c1cc(N2CCN(c3ccccn3)CC2)[nH]c(=O)n1C1CCCCC1
39.3% | CCn1c(=O)cc(N2CCN(c3cccc(C(F)(F)F)c3)CC2)[nH]c1=O
52.3% | O=c1cc(N2CCN(c3cccc(Cl)c3)CC2)[nH]c(=O)n1C1CCCCC1
22.7% (inactive) | O=c1cc(N2CCN(c3ccccc3)CC2)[nH]c(=O)n1Cc1ccc(F)cc1
11% (inactive) | O=C(c1ccco1)N1CCN(c2cc(=O)n(C3CCCCC3)c(=O)[nH]2)CC1
0% (inactive) | O=c1cc(N2CCN(c3cccc(Cl)c3)CC2)[nH]c(=O)[nH]1
30.3% | O=c1cc(N2CCN(Cc3ccc(Cl)cc3)CC2)[nH]c(=O)n1C1CCCCC1
5.7% (inactive) | CC1CCN(c2cc(=O)n(Cc3ccc(F)cc3)c(=O)[nH]2)CC1
3.3% (inactive) | CCn1c(=O)cc(N2CCN(C(=O)c3ccco3)CC2)[nH]c1=O
32% | O=c1cc(N2CCN(c3ccccc3)CC2)[nH]c(=O)n1C1CCCCC1
3.7% (inactive) | CCn1c(=O)cc(N2CCN(c3ccccc3)CC2)[nH]c1=O
33.3% | CC(C)Cn1c(=O)cc(N2CCN(c3cccc(C(F)(F)F)c3)CC2)[nH]c1=O
45% | CCn1c(=O)cc(N2CCN(c3cccc(Cl)c3)CC2)[nH]c1=O
36.7% | C=CCn1c(=O)cc(N2CCN(c3cccc(C(F)(F)F)c3)CC2)[nH]c1=O
16% (inactive) | CCOC(=O)N1CCN(c2cc(=O)n(C3CCCCC3)c(=O)[nH]2)CC1
5.3% (inactive) | CCN1CCN(c2cc(=O)n(C3CCCCC3)c(=O)[nH]2)CC1
40.7% | Cn1c(=O)cc(N2CCN(c3cccc(Cl)c3)CC2)[nH]c1=O
0.3% (inactive) | O=C(c1ccccc1)N1CCN(c2cc(=O)n(C3CCCCC3)c(=O)[nH]2)CC1
3% (inactive) | O=c1cc(N2CCN(c3cccc(C(F)(F)F)c3)CC2)[nH]c(=O)n1Cc1ccccc1

The remaining lines, values behind:

SMILES | inhibition
O=c1cc(N2CCN(c3cccc(Cl)n3)CC2)[nH]c(=O)n1C1CCCCC1 | 45%
O=c1cc(N2CCC(Cc3ccccc3)CC2)[nH]c(=O)n1C1CCCCC1 | 2.3% (inactive)
Cc1ccc(C)n1CCN1CCN(c2cc(=O)n(C3CCCCC3)c(=O)[nH]2)CC1 | 32.3%
O=c1cc(N2CCN(c3ncccc3Cl)CC2)[nH]c(=O)n1C1CCCCC1 | 17.7% (inactive)
O=c1cc(N2CCN(C3CCCCC3)CC2)[nH]c(=O)n1C1CCCCC1 | 35.3%
O=c1cc(N2CCN(c3cccc(Cl)c3Cl)CC2)[nH]c(=O)n1C1CCCCC1 | 42%
CC1CCN(c2cc(=O)n(C3CCCCC3)c(=O)[nH]2)CC1 | 10% (inactive)
O=c1cc(N2CCN(c3cccc(C(F)(F)F)c3)CC2)[nH]c(=O)n1-c1ccccc1 | 17.7% (inactive)
O=c1cc(N2CCN(c3ncccc3C(F)(F)F)CC2)[nH]c(=O)n1C1CCCCC1 | 11.3% (inactive)
O=c1cc(N2CCN(c3cccc(C(F)(F)F)n3)CC2)[nH]c(=O)n1C1CCCCC1 | 3.3% (inactive)
COc1ccc(N2CCN(c3cc(=O)n(C4CCCCC4)c(=O)[nH]3)CC2)cc1 | 1.7% (inactive)
O=c1cc(N2CCN(c3ccnc4cc(Cl)ccc34)CC2)[nH]c(=O)n1C1CCCCC1 | 34.7%
C=CCN1CCN(c2cc(=O)n(C3CCCCC3)c(=O)[nH]2)CC1 | -30% (inactive)
Cc1ccc(Cl)cc1N1CCN(c2cc(=O)n(C3CCCCC3)c(=O)[nH]2)CC1 | 16.3% (inactive)
N#CCn1c(N2CCN(c3cccc(C(F)(F)F)c3)CC2)cc(=O)n(C2CCCCC2)c1=O | 2% (inactive)
O=c1cc(N2CCN(c3cccc(F)c3)CC2)[nH]c(=O)n1C1CCCCC1 | 36.7%
O=c1cc(N2CCN(c3cccc(C(F)(F)F)c3)CC2)n(Cc2ccccc2)c(=O)n1C1CCCCC1 | 21.3% (inactive)
Cc1cc(C)cc(N2CCN(c3cc(=O)n(C4CCCCC4)c(=O)[nH]3)CC2)c1 | 38.3%
O=c1cc(N2CCN(c3ccc(F)cc3F)CC2)[nH]c(=O)n1C1CCCCC1 | 3.3% (inactive)

SMILES | inhibition
O=c1cc(N2CCc3ccccc32)[nH]c(=O)n1C1CCCCC1 | 14.3% (inactive)
O=c1cc(N2CCN(CCN3CCOCC3)CC2)[nH]c(=O)n1C1CCCCC1 | 13.3% (inactive)
O=c1cc(N2CCCC2)[nH]c(=O)n1C1CCCCC1 | 8.7% (inactive)
C=CCn1c(N2CCN(c3cccc(C(F)(F)F)c3)CC2)cc(=O)n(C2CCCCC2)c1=O | 29.7%
O=c1cc(N2CCN(c3ccccc3Cl)CC2)[nH]c(=O)n1C1CCCCC1 | 16% (inactive)
O=c1cc(N2CCN(C(c3ccccc3)c3ccccc3)CC2)[nH]c(=O)n1C1CCCCC1 | 4% (inactive)
COC(=O)C1CCN(c2cc(=O)n(C3CCCCC3)c(=O)[nH]2)CC1 | 18% (inactive)
O=c1cc(N2CCN(c3ccc(F)cc3)CC2)[nH]c(=O)n1C1CCCCC1 | 1.3% (inactive)
O=c1cc(N2CCN(c3ccc(C(F)(F)F)cc3)CC2)[nH]c(=O)n1C1CCCCC1 | 0% (inactive)
O=c1cc(N2CCN(c3cc(C(F)(F)F)ccn3)CC2)[nH]c(=O)n1C1CCCCC1 | 20.3% (inactive)
O=c1cc(N2CCN(c3cccc(C(F)(F)F)c3)CC2)[nH]c(=O)n1C1CCCCC1 | 45.7%
O=c1cc(N2CCN(c3cccc(Br)c3)CC2)[nH]c(=O)n1C1CCCCC1 | 17% (inactive)
O=c1cc(N2CCN(Cc3ccc4c(c3)OCO4)CC2)[nH]c(=O)n1C1CCCCC1 | 16.7% (inactive)
O=c1cc(N2CCN(c3cc(Cl)cc(Cl)c3)CC2)[nH]c(=O)n1C1CCCCC1 | 20% (inactive)
O=c1cc(N2CCN(c3nc(-c4ccccc4)ns3)CC2)[nH]c(=O)n1C1CCCCC1 | 42%
O=c1cc(N2CCN(c3nccc4occc34)CC2)[nH]c(=O)n1C1CCCCC1 | 2.7% (inactive)
O=c1cc(N2CCCCC2)[nH]c(=O)n1C1CCCCC1 | 20.3% (inactive)
O=c1cc(N2CCOCC2)[nH]c(=O)n1C1CCCCC1 | 5.3% (inactive)
O=c1cc(N2CCN(c3ccccc3C(F)(F)F)CC2)[nH]c(=O)n1C1CCCCC1 | 16% (inactive)

Source: PubChem BioAssay AID485348 (The Scripps Research Institute Molecular Screening Center, 2010)
